Measured values from ChEMBL document CHEMBL1141288, “Antimalarial and antituberculous poly-O-acylated jatrophane diterpenoids from Pedilanthus tithymaloides” (J Nat Prod, 2007).
In brackets after ≈: the same amount, converted by molar mass. Activity calls are given as the source filed them. The rule behind the calls is not given here.

Tests used:
Candida albicans [1] = experiment: Antifungal activity against Candida albicans ATCC 90028 by tetrazolium/formazan assay; assay type: functional, organism-based
[2] = tested on: Mycobacterium tuberculosis; experiment: Antitubercular activity against Mycobacterium tuberculosis H37Ra by alamar blue microplate assay; assay type: functional
Plasmodium falciparum [3] = experiment: Antimalarial activity against Plasmodium falciparum K1 by microculture radioisotope assay; assay type: functional, organism-based
Summary of the method: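 The P. falciparum K1 strain is multidrug-resistant and was kept in continuous culture. In vitro activity was measured by the microculture radioisotope technique.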

Candida albicans [4] = experiment: Antifungal activity against Candida albicans ATCC 90028 at 50 ug/mL by tetrazolium/formazan assay; assay type: functional, organism-based
Summary of the method: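 Candida albicans ATCC 90028 tested with a tetrazolium/formazan assay. Compounds were run at 50 µg/mL. Amphotericin B served as the positive control and DMSO as the negative control.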

Plasmodium falciparum [5] = experiment: Antimalarial activity against Plasmodium falciparum K1 at 10 ug/mL by microculture radioisotope assay; assay type: functional, organism-based

Row | Structure (SMILES) | IC50 (Candida albicans [1]) | MIC [2] | IC50 (Plasmodium falciparum [3]) | Activity (Candida albicans [4]) | Activity (Plasmodium falciparum [5])
1 | C[C@@H]1[C@H](O)[C@@H](C)/C=C/C=C/C=C/C=C/C=C/C=C/C=C/[C@H](O[C@@H]2O[C@H](C)[C@@H](O)[C@H](N)[C@@H]2O)C[C@@H]2O[C@](O)(C[C@@H](O)C[C@@H](O)[C@H](O)CC[C@@H](O)C[C@@H](O)CC(=O)O[C@H]1C)C[C@H](O)[C@H]2C(=O)O (stereo in doubt) [AMPHOTERICIN B] | 0.068 µg/mL (≈ 0.0736 µM) |  |  |  | 
2 | NNC(=O)c1ccncc1 [ISONIAZID] |  | 0.1 µg/mL (≈ 0.729 µM) |  |  | 
3 | CC(=O)O/C1=C(\C)[C@@H](O)[C@H]2[C@@H](OC(=O)c3ccccc3)[C@@H](C)[C@H](O)[C@]2(OC(C)=O)[C@H](OC(C)=O)/C(C)=C/CC(C)(C)[C@@H](OC(C)=O)[C@H]1OC(C)=O |  | 100 µg/mL (≈ 140 µM) | 6 µM |  | 
4 | CC(=O)O/C1=C(\C)[C@@H](O)[C@H]2[C@@H](OC(=O)c3ccccc3)[C@@H](C)[C@H](OC(C)=O)[C@]2(OC(C)=O)[C@H](OC(C)=O)/C(C)=C/CC(C)(C)[C@@H](OC(C)=O)[C@H]1OC(C)=O |  | 50 µg/mL (≈ 65.9 µM) | 5.8 µM | inactive | 
5 | NC[C@H]1O[C@H](O[C@H]2[C@H](O)[C@@H](O[C@H]3O[C@H](CO)[C@@H](O)[C@H](N)[C@H]3O)[C@H](N)C[C@@H]2N)[C@H](O)[C@@H](O)[C@@H]1O [KANAMYCIN] |  | 2.5 µg/mL (≈ 5.16 µM) |  |  | 
6 | CC(=O)O[C@@H]1/C(C)=C/CC(C)(C)[C@@H](OC(C)=O)[C@@H](OC(C)=O)C(=O)/C(C)=C\[C@H]2[C@@H](OC(=O)c3ccccc3)[C@@H](C)[C@H](OC(C)=O)[C@]12OC(C)=O |  | 50 µg/mL (≈ 71.6 µM) | 4 µM |  | 
7 | CC(=O)O[C@H]1C[C@@H](OC(=O)c2ccccc2)/C(C)=C\[C@H]2[C@@H](OC(=O)c3ccccc3)[C@@H](C)[C@H](O)[C@]2(OC(C)=O)[C@H](O)[C@@](C)(O)/C=C/C1(C)C |  | 12.5 µg/mL (≈ 18.4 µM) | 5.9 µM | inactive | 
8 | CC(=O)O[C@H]1C[C@@H](O)/C(C)=C\[C@H]2[C@@H](OC(=O)c3ccccc3)[C@@H](C)[C@H](O)[C@]2(OC(C)=O)[C@H](O)[C@@](C)(O)/C=C/C1(C)C |  | 100 µg/mL (≈ 174 µM) |  | inactive | inactive
9 | C[C@H]1[C@@H](O)O[C@@H]2O[C@@]3(C)CC[C@H]4[C@H](C)CC[C@@H]1[C@@]24OO3 [ARTENIMOL] |  |  | 0.0036 µM |  | 
